Measurements as given in ChEMBL document CHEMBL2169766 (J Med Chem, 2012).
Blank lines part the entries; values can stand above or below the compound they belong to.

Legend:
[1] = target: T1, 5-hydroxytryptamine receptor 3A (Homo sapiens, UniProt P46098); experiment: Displacement of [3H]granisetron from 5HT3A receptor expressed in HEK293 cells after 24 hrs by scintillation counting in presence of quipazine; type: cell-based
T1 sequence (P46098 whole entry): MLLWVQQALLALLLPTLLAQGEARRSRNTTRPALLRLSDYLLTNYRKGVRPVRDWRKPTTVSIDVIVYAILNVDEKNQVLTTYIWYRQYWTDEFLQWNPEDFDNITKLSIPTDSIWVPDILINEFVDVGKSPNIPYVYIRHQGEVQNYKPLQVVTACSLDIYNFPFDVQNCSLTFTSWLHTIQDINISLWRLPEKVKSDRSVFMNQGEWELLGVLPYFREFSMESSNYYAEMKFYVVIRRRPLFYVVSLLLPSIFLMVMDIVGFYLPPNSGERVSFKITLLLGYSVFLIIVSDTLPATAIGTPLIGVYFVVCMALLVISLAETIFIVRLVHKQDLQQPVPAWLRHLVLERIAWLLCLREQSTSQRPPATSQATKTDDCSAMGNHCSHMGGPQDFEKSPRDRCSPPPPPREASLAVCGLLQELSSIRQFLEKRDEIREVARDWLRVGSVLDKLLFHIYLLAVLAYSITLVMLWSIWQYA
In short: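 Nonspecific binding defined with 1 mM quipazine. At least 24 h at 4 °C, GF/B filtration (0.3% PEI presoaked), scintillation counting. Hill-equation fit; Ki from IC50 via Cheng-Prusoff. At least three separate transfection plates.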

[2] = target: Neuronal acetylcholine receptor; alpha4/beta2 (Homo sapiens) (UniProt P17787+P43681); experiment: Displacement of [3H]cytisine from recombinant human nACH alpha4beta2 receptor expressed in SH-SY5Y cells at 0.1 uM after 120 mins; type: cell-based
In short: (§1)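 Single-point radioligand competition binding at an external contract lab. Reported as percent inhibition of control specific binding: 100 − (measured specific binding / control specific binding) × 100.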

[3] = species on record: Rattus norvegicus; experiment: Displacement of [3H]strychnine from glycine receptor in rat spinal cord at 0.1 uM after 15 mins; in short: as §1
[4] = target: GABA-A receptor; alpha-1/beta-2/gamma-2 (Homo sapiens) (UniProt P14867+P47870+P18507); experiment: Displacement of [3H]muscimol from recombinant human GABAA alpha1beta2gamma2 receptor expressed in CHO cells at 0.1 uM after 120 mins; type: cell-based; in short: as §1
[5] = test system: HEK293; experiment: Selectivity ratio for recombinant human 5HT7 receptor expressed in CHO cells to 5HT3A receptor expressed in HEK293 cells; type: cell-based
[6] = test system: HEK293; experiment: Selectivity ratio for recombinant human 5HT6 receptor expressed in CHO cells to 5HT3A receptor expressed in HEK293 cells; type: cell-based
[7] = test system: HEK293; experiment: Selectivity ratio for recombinant human 5HT4E receptor expressed in CHO cells to 5HT3A receptor expressed in HEK293 cells; type: cell-based
[8] = test system: HEK293; experiment: Selectivity ratio for recombinant human 5HT2C receptor expressed in HEK-293 to 5HT3A receptor expressed in HEK293 cells; type: cell-based
[9] = test system: HEK293; experiment: Selectivity ratio for recombinant human 5HT2C receptor expressed in HEK-293 cells to 5HT3A receptor expressed in HEK293 cells; type: cell-based
[10] = test system: HEK293; experiment: Selectivity ratio for recombinant rat 5HT1D receptor expressed in CHO cells to 5HT3A receptor expressed in HEK293 cells; type: cell-based
[11] = test system: HEK293; experiment: Selectivity ratio for recombinant human 5HT2A receptor expressed in HEK-293 cells to 5HT3A receptor expressed in HEK293 cells; type: cell-based
[12] = test system: HEK293; experiment: Selectivity ratio for 5HT1B receptor in rat cerebral cortex to 5HT3A receptor expressed in HEK293 cells; type: cell-based
[13] = test system: HEK293; experiment: Selectivity ratio for recombinant human 5HT1A receptor expressed in HEK-293 to 5HT3A receptor expressed in HEK293 cells; type: cell-based
[14] = test system: HEK293; experiment: Selectivity ratio for recombinant human nACH alpha7 receptor expressed in HEK-293 cells to 5HT3A receptor expressed in HEK293 cells; type: cell-based
[15] = test system: HEK293; experiment: Selectivity ratio for recombinant human nACH alpha4beta2 receptor expressed in SH-SY5Y cells to 5HT3A receptor expressed in HEK293 cells; type: cell-based
[16] = test system: HEK293; experiment: Selectivity ratio for glycine receptor in rat spinal cord to 5HT3A receptor expressed in HEK293 cells; type: cell-based
[17] = test system: HEK293; experiment: Selectivity ratio for recombinant human GABAA alpha1beta2gamma2 receptor expressed in CHO cells to 5HT3A receptor expressed in HEK293 cells; type: cell-based
[18] = target: 5-hydroxytryptamine receptor 7 (Homo sapiens) (UniProt P34969); experiment: Displacement of [3H]LSD from recombinant human 5HT7 receptor expressed in CHO cells at 0.1 uM after 120 mins; type: cell-based; in short: as §1
[19] = target: 5-hydroxytryptamine receptor 6 (Homo sapiens) (UniProt P50406); experiment: Displacement of [3H]LSD from recombinant human 5HT6 receptor expressed in CHO cells at 0.1 uM after 120 mins; type: cell-based; in short: as §1
[20] = target: T2, 5-hydroxytryptamine receptor 2C (Homo sapiens) (UniProt P28335); experiment: Displacement of [125I] +/- DOI from recombinant human 5HT2C receptor expressed in HEK-293 cells at 0.1 uM after 60 mins; type: cell-based; conditions: HEK293; in short: as §1
T2 sequence (whole entry): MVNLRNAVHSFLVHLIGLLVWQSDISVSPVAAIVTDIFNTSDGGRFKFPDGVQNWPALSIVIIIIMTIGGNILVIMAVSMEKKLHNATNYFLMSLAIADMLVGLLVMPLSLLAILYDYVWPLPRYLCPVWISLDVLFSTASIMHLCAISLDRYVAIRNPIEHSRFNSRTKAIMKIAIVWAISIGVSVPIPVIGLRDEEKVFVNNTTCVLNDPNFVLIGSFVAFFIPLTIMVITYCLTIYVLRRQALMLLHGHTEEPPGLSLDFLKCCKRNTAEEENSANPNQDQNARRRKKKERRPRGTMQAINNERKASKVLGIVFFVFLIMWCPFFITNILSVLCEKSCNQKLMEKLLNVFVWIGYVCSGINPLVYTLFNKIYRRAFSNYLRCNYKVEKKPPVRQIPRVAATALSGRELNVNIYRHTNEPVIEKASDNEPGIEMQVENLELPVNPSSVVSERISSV

[21] = target: 5-hydroxytryptamine receptor 4 (Homo sapiens) (UniProt Q13639); experiment: Displacement of [3H]GR113808 from recombinant human 5HT4E receptor expressed in CHO cells at 0.1 uM after 60 mins; type: cell-based; in short: as §1
[22] = target: 5-hydroxytryptamine receptor 2B (Homo sapiens) (UniProt P41595); experiment: Displacement of [125I] +/- DOI from recombinant human 5HT2B receptor expressed in CHO cells at 0.1 uM after 60 mins; type: cell-based; in short: as §1
[23] = target: 5-hydroxytryptamine receptor 2A (Homo sapiens) (UniProt P28223); experiment: Displacement of [125I] +/- DOI from recombinant human 5HT2A receptor expressed in HEK-293 cells at 0.1 uM after 60 mins; type: cell-based; conditions: HEK293; in short: as §1
[24] = target: 5-hydroxytryptamine receptor 1D (Rattus norvegicus) (UniProt P28565); experiment: Displacement of [3H]serotonin from recombinant rat 5HT1D receptor expressed in CHO cells at 0.1 uM after 60 mins; type: cell-based; in short: as §1
[25] = target: 5-hydroxytryptamine receptor 1B (Rattus norvegicus) (UniProt P28564); experiment: Displacement of [125I] CYP from 5HT1B receptor in rat cerebral cortex at 0.1 uM after 120 mins; type: tissue-based; in short: as §1
[26] = target: T3, 5-hydroxytryptamine receptor 1A (Homo sapiens) (UniProt P08908); experiment: Displacement of [3H]8-OH-DPAT from recombinant human 5HT1A receptor expressed in HEK-293 cells at 0.1 uM after 60 mins; type: cell-based; conditions: HEK293; in short: as §1
T3 sequence (whole entry): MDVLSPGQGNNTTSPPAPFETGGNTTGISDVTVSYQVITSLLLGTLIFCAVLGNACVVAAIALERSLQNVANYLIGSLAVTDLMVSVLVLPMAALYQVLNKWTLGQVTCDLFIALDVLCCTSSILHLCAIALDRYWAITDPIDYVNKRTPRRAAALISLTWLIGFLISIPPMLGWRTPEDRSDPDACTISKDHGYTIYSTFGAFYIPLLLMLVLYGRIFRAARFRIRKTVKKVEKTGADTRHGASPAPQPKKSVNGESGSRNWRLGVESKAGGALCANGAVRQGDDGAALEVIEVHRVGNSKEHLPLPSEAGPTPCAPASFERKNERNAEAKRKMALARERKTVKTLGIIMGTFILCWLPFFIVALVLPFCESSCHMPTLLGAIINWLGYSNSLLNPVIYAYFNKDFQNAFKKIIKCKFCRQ

[27] = target: Neuronal acetylcholine receptor subunit alpha-7 (Homo sapiens) (UniProt P36544); experiment: Displacement of [3H]epibatidine from recombinant human nACH alpha7 receptor expressed in HEK-293 cells at 0.1 uM after 120 mins; type: cell-based; conditions: HEK293
Sequence of Neuronal acetylcholine receptor subunit alpha-7 (Homo sapiens) (P36544 whole entry): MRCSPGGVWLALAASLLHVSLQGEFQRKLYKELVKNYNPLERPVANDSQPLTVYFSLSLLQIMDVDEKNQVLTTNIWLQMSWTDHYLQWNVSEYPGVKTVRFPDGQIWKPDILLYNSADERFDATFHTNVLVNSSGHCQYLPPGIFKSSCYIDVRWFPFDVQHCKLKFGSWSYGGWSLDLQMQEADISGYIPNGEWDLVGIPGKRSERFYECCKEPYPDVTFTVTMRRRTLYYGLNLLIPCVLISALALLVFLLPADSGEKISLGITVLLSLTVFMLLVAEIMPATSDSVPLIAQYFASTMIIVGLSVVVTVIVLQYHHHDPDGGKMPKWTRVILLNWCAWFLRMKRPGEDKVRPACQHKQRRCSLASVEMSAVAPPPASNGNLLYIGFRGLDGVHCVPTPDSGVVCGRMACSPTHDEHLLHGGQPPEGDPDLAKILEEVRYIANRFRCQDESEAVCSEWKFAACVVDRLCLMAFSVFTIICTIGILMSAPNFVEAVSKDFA

Sequence of 5-hydroxytryptamine receptor 2B (Homo sapiens) (P41595 whole entry): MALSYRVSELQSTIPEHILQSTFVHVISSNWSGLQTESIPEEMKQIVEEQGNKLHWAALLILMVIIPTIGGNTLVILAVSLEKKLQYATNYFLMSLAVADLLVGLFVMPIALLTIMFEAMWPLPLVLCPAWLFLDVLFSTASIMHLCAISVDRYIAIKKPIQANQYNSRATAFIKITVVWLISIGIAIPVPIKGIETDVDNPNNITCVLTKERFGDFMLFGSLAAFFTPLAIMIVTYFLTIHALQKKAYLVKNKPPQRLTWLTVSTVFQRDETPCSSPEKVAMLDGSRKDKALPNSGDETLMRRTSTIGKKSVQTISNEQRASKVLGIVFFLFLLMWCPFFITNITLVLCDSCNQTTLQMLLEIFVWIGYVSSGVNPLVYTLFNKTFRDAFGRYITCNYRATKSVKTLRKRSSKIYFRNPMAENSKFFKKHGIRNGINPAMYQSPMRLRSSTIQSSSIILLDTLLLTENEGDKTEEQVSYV
Sequence of 5-hydroxytryptamine receptor 7 (Homo sapiens) (P34969 whole entry): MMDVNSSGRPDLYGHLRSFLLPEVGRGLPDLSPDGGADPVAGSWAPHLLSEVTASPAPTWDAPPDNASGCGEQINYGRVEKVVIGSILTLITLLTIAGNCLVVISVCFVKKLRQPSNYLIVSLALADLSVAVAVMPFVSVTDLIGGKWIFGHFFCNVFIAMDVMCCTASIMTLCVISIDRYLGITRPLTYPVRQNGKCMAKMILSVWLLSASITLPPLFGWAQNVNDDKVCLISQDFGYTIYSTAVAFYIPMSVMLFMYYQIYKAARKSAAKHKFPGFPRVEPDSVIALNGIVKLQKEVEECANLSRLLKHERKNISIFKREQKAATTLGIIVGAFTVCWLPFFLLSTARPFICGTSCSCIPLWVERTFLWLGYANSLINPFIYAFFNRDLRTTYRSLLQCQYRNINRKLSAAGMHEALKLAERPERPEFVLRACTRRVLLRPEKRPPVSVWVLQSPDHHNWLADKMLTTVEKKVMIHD
Sequence of 5-hydroxytryptamine receptor 1B (Rattus norvegicus) (P28564 whole entry): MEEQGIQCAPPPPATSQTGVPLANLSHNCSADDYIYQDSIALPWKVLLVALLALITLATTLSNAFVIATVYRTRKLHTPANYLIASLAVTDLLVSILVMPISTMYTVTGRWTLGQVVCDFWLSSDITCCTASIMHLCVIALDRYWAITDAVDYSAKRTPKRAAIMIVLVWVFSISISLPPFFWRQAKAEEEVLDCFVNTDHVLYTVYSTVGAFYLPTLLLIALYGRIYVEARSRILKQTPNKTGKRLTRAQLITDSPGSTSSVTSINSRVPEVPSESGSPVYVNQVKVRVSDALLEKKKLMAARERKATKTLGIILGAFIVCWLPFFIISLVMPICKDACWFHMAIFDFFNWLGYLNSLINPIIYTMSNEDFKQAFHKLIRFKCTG
Sequence of 5-hydroxytryptamine receptor 4 (Homo sapiens) (Q13639 whole entry): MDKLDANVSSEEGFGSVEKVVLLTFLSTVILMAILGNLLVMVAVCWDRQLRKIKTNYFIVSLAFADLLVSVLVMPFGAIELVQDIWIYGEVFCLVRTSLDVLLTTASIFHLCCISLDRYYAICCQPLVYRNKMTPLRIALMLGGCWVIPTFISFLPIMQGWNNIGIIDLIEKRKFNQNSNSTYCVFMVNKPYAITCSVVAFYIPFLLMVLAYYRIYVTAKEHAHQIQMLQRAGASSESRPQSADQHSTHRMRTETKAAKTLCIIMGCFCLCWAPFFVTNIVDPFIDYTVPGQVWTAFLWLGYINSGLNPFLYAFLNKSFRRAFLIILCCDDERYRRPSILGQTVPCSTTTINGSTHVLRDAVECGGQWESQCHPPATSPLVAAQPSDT
Sequence of 5-hydroxytryptamine receptor 6 (Homo sapiens) (P50406 whole entry): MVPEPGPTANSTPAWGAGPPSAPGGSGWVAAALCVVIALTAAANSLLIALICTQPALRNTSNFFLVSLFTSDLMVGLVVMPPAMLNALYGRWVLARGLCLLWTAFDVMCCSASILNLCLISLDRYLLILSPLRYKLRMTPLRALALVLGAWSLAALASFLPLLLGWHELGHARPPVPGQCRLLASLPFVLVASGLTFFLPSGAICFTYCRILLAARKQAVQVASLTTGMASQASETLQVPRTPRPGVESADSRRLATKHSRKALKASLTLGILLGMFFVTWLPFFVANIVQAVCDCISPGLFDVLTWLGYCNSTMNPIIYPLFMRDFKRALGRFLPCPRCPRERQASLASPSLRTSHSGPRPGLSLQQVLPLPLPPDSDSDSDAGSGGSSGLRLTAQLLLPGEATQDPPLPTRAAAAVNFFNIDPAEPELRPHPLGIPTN
Sequence of 5-hydroxytryptamine receptor 2A (Homo sapiens) (P28223 whole entry): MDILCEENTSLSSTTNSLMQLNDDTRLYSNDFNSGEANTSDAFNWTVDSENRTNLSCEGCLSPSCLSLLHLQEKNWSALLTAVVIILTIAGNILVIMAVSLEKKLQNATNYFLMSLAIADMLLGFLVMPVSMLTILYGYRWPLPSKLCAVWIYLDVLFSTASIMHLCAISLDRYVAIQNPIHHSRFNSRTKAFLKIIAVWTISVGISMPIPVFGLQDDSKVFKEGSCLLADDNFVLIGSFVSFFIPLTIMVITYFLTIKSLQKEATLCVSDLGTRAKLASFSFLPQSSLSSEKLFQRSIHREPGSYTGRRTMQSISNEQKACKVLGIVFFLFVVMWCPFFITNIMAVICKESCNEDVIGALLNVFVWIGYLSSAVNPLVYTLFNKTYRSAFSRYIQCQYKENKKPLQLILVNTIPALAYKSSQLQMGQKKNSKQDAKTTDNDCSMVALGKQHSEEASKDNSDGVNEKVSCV
Sequence of 5-hydroxytryptamine receptor 1D (Rattus norvegicus) (P28565 whole entry): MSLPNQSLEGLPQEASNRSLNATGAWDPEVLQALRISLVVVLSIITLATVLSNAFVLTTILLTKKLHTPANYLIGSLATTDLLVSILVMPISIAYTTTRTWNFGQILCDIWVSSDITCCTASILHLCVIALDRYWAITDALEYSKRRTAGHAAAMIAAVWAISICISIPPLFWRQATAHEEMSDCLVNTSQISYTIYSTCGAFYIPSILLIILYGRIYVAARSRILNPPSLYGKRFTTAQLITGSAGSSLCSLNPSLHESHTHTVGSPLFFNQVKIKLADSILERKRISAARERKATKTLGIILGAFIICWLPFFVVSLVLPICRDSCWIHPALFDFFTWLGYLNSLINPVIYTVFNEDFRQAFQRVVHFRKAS

SMILES: CN1CCN(c2nc(NCc3ccccc3)c3cc(Cl)ccc3n2)CC1
Ki [1]: 13.8 nM

SMILES: CNc1nc(N2CCCN(C)CC2)nc2ccc(Cl)cc12
Ki [1]: 18.2 nM

SMILES: CN1CCN(c2cnc3ccccc3n2)CC1
Ki [1]: 4.68 nM

SMILES: CN1CCN(c2nc(NCc3ccc(N)cc3)c3cc(Cl)ccc3n2)CC1
Ki [1]: 2.69 nM

SMILES: CN1CCN(c2nc(NCCO)c3cc(Cl)ccc3n2)CC1
Ki [1]: 14.8 nM

SMILES: CN1CCN(c2cc3ccccc3c(N)n2)CC1
Ki [1]: 219 nM

SMILES: CNc1nc(N2CCN(C)CC2)cc2ccccc12
Ki [1]: 5.89 nM

SMILES: CN1CCN(c2nc3ccccc3c(=O)[nH]2)CC1
Ki [1]: 46.8 nM

SMILES: CNc1nc(N2CC3CCCNC3C2)nc2ccc(Cl)cc12 (stereo not drawn)
Ki [1]: 3550 nM

SMILES: CN1CCN(c2nc(NCCc3ccccc3)c3cc(Cl)ccc3n2)CC1
Ki [1]: 79.4 nM

SMILES: CN1CCN(c2nc(N)c3cc(Cl)ccc3n2)CC1
Ki [1]: 12 nM

SMILES: CN1CCN(c2nc(N)c3ccccc3n2)CC1
inhibition [2]: < 15%
inhibition [3]: < 15%
inhibition [4]: < 15%
Ki [1]: 0.0513 nM
Selectivity ratio [5]: 1000
Selectivity ratio [6]: 1000
Selectivity ratio [7]: 1000
Selectivity ratio [8]: 1000
Selectivity ratio [9]: 1000
Selectivity ratio [10]: 1000
Selectivity ratio [11]: 1000
Selectivity ratio [12]: 1000
Selectivity ratio [13]: 1000
Selectivity ratio [14]: 1000
Selectivity ratio [15]: 1000
Selectivity ratio [16]: 1000
Selectivity ratio [17]: 1000
inhibition [18]: < 15%
inhibition [19]: < 15%
inhibition [20]: < 15%
inhibition [21]: < 15%
inhibition [22]: 43%
inhibition [23]: < 15%
inhibition [24]: < 15%
inhibition [25]: < 15%
inhibition [26]: < 15%
inhibition [27]: 31%

Ki [1]: 468 nM
SMILES: CNc1nc(N2CC(N(C)C)C2)nc2ccc(Cl)cc12

SMILES: CN1CCN(c2ncc3cc(Cl)ccc3n2)CC1
Ki [1]: 7.41 nM

SMILES: CNc1nc(N2CCN(C)CC2)nc2ccccc12
Ki [1]: 2.95 nM

SMILES: CNc1nc(N2CCN(C)CC2)nc2ccc(Cl)cc12
Ki [1]: 1.12 nM

SMILES: CN1CCN(c2ccc3c(N)cccc3n2)CC1
Ki [1]: 204 nM

Ki [1]: 2340 nM
SMILES: CNc1nc(N2CC[C@H](N)C2)nc2ccc(Cl)cc12

SMILES: CN1CCN(c2ccc3ccccc3n2)CC1
Ki [1]: 0.457 nM

SMILES: CN1CCN(c2ccc3cccc(N)c3n2)CC1
Ki [1]: 331 nM

SMILES: CN1CCN(c2nc(NCc3ccoc3)c3cc(Cl)ccc3n2)CC1
Ki [1]: 2.82 nM

SMILES: CN1CCN(c2nc(N(C)C)c3cc(Cl)ccc3n2)CC1
Ki [1]: 6.61 nM

SMILES: CN1CCN(c2nc(O)c3cc(Cl)ccc3n2)CC1
Ki [1]: 575 nM

SMILES: CN1CCN(c2nc(NCC3CCCCC3)c3cc(Cl)ccc3n2)CC1
Ki [1]: 16600 nM

SMILES: CN1CCN(c2ncc3ccccc3n2)CC1
Ki [1]: 1.35 nM

SMILES: CC(C)Nc1nc(N2CCN(C)CC2)nc2ccc(Cl)cc12
Ki [1]: 166 nM

SMILES: CN1CCN(c2cc3ccccc3cn2)CC1
Ki [1]: 1.62 nM

SMILES: CN1CCN(c2cnc3ccccc3c2)CC1
Ki [1]: 407 nM

SMILES: CN1CCN(c2ccc3ccccc3c2)CC1
Ki [1]: 537 nM

Ki [1]: 11700 nM
SMILES: CNc1nc(NCCC2CCN(C)C2)nc2ccc(Cl)cc12 (stereo not drawn)

SMILES: CNc1cc(N2CCN(C)CC2)nc2ccccc12
Ki [1]: 13.5 nM

SMILES: CN1CCN(c2cc(N)c3ccccc3n2)CC1
Ki [1]: 1.45 nM
